Results taken from ChEMBL document CHEMBL4251739, “Rhodanine as a Potent Scaffold for the Development of Broad-Spectrum Metallo-β-lactamase Inhibitors” (ACS Med Chem Lett, 2018).

Assays:
Bacteria [1] = experiment: Inhibition of bacterial ImiS expressed in Escherichia coli BL21(DE3) at 50 uM using imipenem as substrate by spectrometric method relative to control
[2] = Inhibition of bacterial NDM1 expressed in Escherichia coli BL21(DE3) using cefazolin as substrate by spectrometric method; parameters: species or system Bacteria
Outline: (§1)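 Purified enzymes, overexpressed and purified by earlier methods, assayed under steady-state conditions by UV spectrometry in 50 mM Tris, pH 7.0. Substrate for NDM-1, VIM-2 and L1 was cefazolin (50 µM), read at 262 nm. Substrate for ImiS was imipenem (60 µM), read at 300 nm. Inhibitor varied 0–50 µM; IC50 is the concentration giving 50% loss of activity.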

[3] = Inhibition of bacterial VIM2 expressed in Escherichia coli BL21(DE3) using cefazolin as substrate by spectrometric method; parameters: species or system Bacteria; outline: as §1
Bacteria [4] = experiment: Inhibition of bacterial NDM1 expressed in Escherichia coli DH10B assessed as potentiation of cefazolin-induced antibacterial activity by measuring cefazolin MIC at 32 ug/ml after 16 hrs by broth micro-dilution method (reference value: 8 ug/ml)
[5] = Inhibition of bacterial L1 expressed in Escherichia coli BL21(DE3) using cefazolin as substrate by spectrometric method; parameters: species or system Bacteria; outline: as §1
Bacteria [6] = experiment: Inhibition of bacterial VIM2 expressed in Escherichia coli DH10B assessed as potentiation of cefazolin-induced antibacterial activity by measuring cefazolin MIC at 32 ug/ml after 16 hrs by broth micro-dilution method (reference value: 512 ug/ml)
Bacteria [7] = experiment: Inhibition of bacterial L1 expressed in Escherichia coli DH10B assessed as potentiation of cefazolin-induced antibacterial activity by measuring cefazolin MIC at 32 ug/ml after 16 hrs by broth micro-dilution method (reference value: 32 ug/ml)
Outline: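 Dose-dependent cefazolin MIC assay against E. coli DH10B expressing L1 from a pBCSK plasmid, with varied inhibitor doses up to 256 µg/mL. Fold decrease in MIC was taken relative to cefazolin alone. Medium pH was monitored during the assay.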

Bacteria [8] = experiment: Inhibition of bacterial ImiS expressed in Escherichia coli DH10B assessed as potentiation of imipenem-induced antibacterial activity by measuring imipenem MIC at 32 ug/ml after 16 hrs by broth micro-dilution method (reference value: 2 ug/ml)
Bacteria [9] = experiment: Inhibition of bacterial VIM2 expressed in Escherichia coli BL21(DE3) at 50 uM using cefazolin as substrate by spectrometric method relative to control
[10] = Inhibition of bacterial ImiS expressed in Escherichia coli BL21(DE3) using imipenem as substrate by spectrometric method; parameters: species or system Bacteria; outline: as §1
Bacteria [11] = experiment: Inhibition of bacterial NDM1 expressed in Escherichia coli BL21(DE3) at 50 uM using cefazolin as substrate by spectrometric method relative to control

Structure (SMILES)	inhibition (Bacteria [1])	IC50 [2]	IC50 [3]	MIC (Bacteria [4])	IC50 [5]	MIC (Bacteria [6])	MIC (Bacteria [7])	MIC (Bacteria [8])	inhibition (Bacteria [9])	IC50 [10]	inhibition (Bacteria [11])
O=C(O)CN1C(=O)/C(=C/c2ccc(F)cc2)SC1=S	< 50%	15400 nM	14400 nM	4 µg/mL	200 nM	256 µg/mL	8 µg/mL	2 µg/mL	–	–	–
O=C(O)c1ccc(N2C(=O)/C(=C/c3ccco3)SC2=S)cc1	< 50%	690 nM	–	4 µg/mL	180 nM	512 µg/mL	8 µg/mL	1 µg/mL	< 50%	–	–
O=C(O)CN1C(=O)/C(=C/c2ccco2)SC1=S	< 50%	47000 nM	–	8 µg/mL	1700 nM	512 µg/mL	8 µg/mL	2 µg/mL	< 50%	–	–
O=C(O)CN1C(=O)/C(=C/c2ccccn2)SC1=S	–	–	–	8 µg/mL	160 nM	512 µg/mL	8 µg/mL	2 µg/mL	< 50%	19100 nM	< 50%
COc1ccc(/C=C(\S)C(=O)O)cc1	< 50%	–	4700 nM	16 µg/mL	320 nM	256 µg/mL	16 µg/mL	2 µg/mL	–	–	< 50%
O=C(O)CN1C(=O)/C(=C/c2ccccc2)SC1=S	< 50%	–	–	8 µg/mL	320 nM	256 µg/mL	8 µg/mL	2 µg/mL	< 50%	–	< 50%
O=C(O)CN1C(=O)/C(=C/c2ccc(Cl)cc2)SC1=S	< 50%	–	15300 nM	8 µg/mL	220 nM	512 µg/mL	8 µg/mL	2 µg/mL	–	–	< 50%
O=C(O)CN1C(=O)/C(=C/c2ccc(C(F)(F)F)cc2)SC1=S	< 50%	14300 nM	12700 nM	4 µg/mL	110 nM	256 µg/mL	8 µg/mL	1 µg/mL	–	–	–
O=C(O)c1ccc(N2C(=O)/C(=C/c3ccc(F)cc3)SC2=S)cc1	–	8400 nM	6900 nM	2 µg/mL	80 nM	256 µg/mL	8 µg/mL	1 µg/mL	–	3600 nM	–
O=C(O)CN1C(=O)/C(=C/c2ccc(Cl)cc2Cl)SC1=S	< 50%	21500 nM	25100 nM	4 µg/mL	80 nM	256 µg/mL	16 µg/mL	4 µg/mL	–	–	–
O=C(O)CN1C(=O)/C(=C/c2ccc3ccccc3c2)SC1=S	< 50%	–	–	16 µg/mL	370 nM	512 µg/mL	8 µg/mL	2 µg/mL	< 50%	–	< 50%
O=C(O)CN1C(=O)/C(=C/c2cccs2)SC1=S	< 50%	–	–	8 µg/mL	770 nM	512 µg/mL	8 µg/mL	2 µg/mL	< 50%	–	< 50%
O=C(O)CN1C(=O)/C(=C/c2cccc3ccccc23)SC1=S	< 50%	–	27900 nM	8 µg/mL	280 nM	512 µg/mL	8 µg/mL	1 µg/mL	–	–	< 50%
O=C(O)c1ccc(N2C(=O)/C(=C/c3cccs3)SC2=S)cc1	< 50%	14300 nM	–	4 µg/mL	590 nM	512 µg/mL	8 µg/mL	1 µg/mL	< 50%	–	–
COc1ccc(/C=C2\SC(=S)N(CC(=O)O)C2=O)cc1	< 50%	25100 nM	–	4 µg/mL	600 nM	512 µg/mL	8 µg/mL	2 µg/mL	< 50%	–	–
